Data: ChEMBL document CHEMBL1129959, “Synthesis and antiproliferative and antiviral activity of carbohydrate-modified pyrrolo[2,3-d]pyridazin-7-one nucleosides” (J Med Chem, 1997)

Columns and labels:
HFF [1] = assay: Cytotoxicity in HFF cells was estimated by the visual scoring of cells not affected by virus infection in the plaque reduction assay.; conditions: Homo sapiens
KB [2] = assay: Cytotoxicity in KB cells.; format: functional, cell-based; conditions: Homo sapiens
Outline: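 KB cells grown in MEM with Hank's salts and 5% FBS. Growth was measured spectrophotometrically by crystal violet staining 2 days after drug treatment, in quadruplicate wells. IC50 was taken from linear regression of percent inhibition against log concentration. 2-Acetylpyridine thiosemicarbazone was the positive control.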

HFF [3] = assay: Antiviral activity was determined by the HCMV plaque assay using HFF cells; format: functional, cell-based; conditions: Homo sapiens
Outline: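 HCMV Towne strain (plaque-purified isolate Po) on HFF monolayers grown in MEM with Earle's salts and 10% FBS. Inoculum held approximately 50 PFU. Compounds were dissolved in the overlay medium and plaques counted. IC50 came from linear regression of percent inhibition against log concentration. Ganciclovir was the positive control.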

L1210 [4] = assay: The in vitro cytotoxicity against L1210 cells was evaluated; format: functional, cell-based; conditions: Mus musculus
Outline: (§1)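 L1210 cells were grown in static suspension in Fischer's medium with 10% heat-inactivated horse serum. Cells were counted at 0, 48 and 96 h across a range of compound concentrations. Growth rate is the ratio of control to treated population-doubling time; the 48–96 h rate was used if growth slowed. IC50 is the concentration giving 50% of control growth rate; highest concentration tested was 100 μM.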

KB [5] = assay: Antiviral activity was estimated by HSV-1 ELISA method.; format: functional, cell-based; conditions: Homo sapiens
Outline: (§2)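 HSV-1 S-148 strain was assayed by enzyme immunoassay (ELISA) in quadruplicate wells. The reported value is the average IC50, taken from linear regression of percent inhibition against log drug concentration. Acyclovir served as the positive control, and sets were rejected if it deviated more than 1.5 standard deviations from its mean.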

KB [6] = assay: Antiviral activity was estimated by HSV-1 ELISA method (data of single experiment); format: functional, cell-based; conditions: Homo sapiens
Outline: as §2

L1210 [7] = assay: cytotoxicity in L1210 cell culture(cell proliferation inhibited by 50%); format: functional, cell-based; conditions: Mus musculus
Outline: as §1

KB [8] = assay: Antiviral activity was estimated by HSV-1 ELISA method; format: functional, cell-based; conditions: Homo sapiens
Outline: as §2

L1210 [9] = assay: Cytotoxicity in L1210 cell culture(cell proliferation inhibited by 50%); format: functional, cell-based; conditions: Mus musculus
Outline: as §1

HFF [10] = assay: Antiviral activity was estimated by the HCMV yield reduction experiments.; format: functional; conditions: Homo sapiens
Outline: (§3)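 HCMV Towne strain yield reduction assay. Results are given as IC90, derived by linear regression of percent inhibition against log drug concentration. Ganciclovir was the positive control.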

HFF [11] = assay: Antiviral activity was estimated by the HCMV yield reduction experiments; format: functional; conditions: Homo sapiens
Outline: as §3

Nc1nnc(O)c2c1ccn2C1CCC(CO)O1 (stereo unspecified)
IC50 (HFF [1]): > 100 µM | IC50 (KB [2]): > 100 µM | IC50 (HFF [3]): > 100 µM | IC50 (L1210 [4]): > 100 µM | IC50 (KB [5]): > 100 µM

Nc1nnc(O)c2c1ccn2COC(CO)CO
IC50 (KB [6]): > 100 µM | IC50 (L1210 [7]): > 100 µM | IC50 (HFF [1]): > 100 µM | IC50 (KB [2]): > 100 µM | IC50 (HFF [3]): > 100 µM

Nc1nnc(O)c2c1c(Br)cn2COC(CO)CO
IC50 (HFF [1]): > 100 µM | IC50 (KB [8]): > 100 µM | IC50 (L1210 [9]): > 100 µM | IC50 (KB [2]): > 100 µM | IC50 (HFF [3]): > 100 µM

Nc1nnc(O)c2c1ccn2[C@@H]1O[C@H](CO)[C@@H](O)[C@H]1O
IC50 (HFF [1]): > 100 µM | IC50 (KB [5]): 90 µM

Nc1n[nH]c(=O)c2c1c(Br)cn2[C@@H]1O[C@H](CO)[C@@H](O)[C@@H]1O
IC90 (HFF [10]): 6.3 µM | IC50 (HFF [1]): 32 µM | IC50 (KB [2]): 15 µM | IC50 (HFF [3]): 2.7 µM | IC50 (L1210 [4]): 18 µM | IC50 (KB [5]): 20 µM

Nc1nnc(O)c2c1ccn2[C@@H]1O[C@H](CO)[C@@H](O)[C@@H]1O
IC50 (HFF [1]): > 100 µM | IC50 (HFF [3]): > 100 µM | IC50 (L1210 [4]): 100 µM | IC50 (KB [5]): 90 µM

Nc1n[nH]c(=O)c2c1c(Br)cn2[C@@H]1O[C@H](CO)[C@@H](O)[C@H]1O
IC90 (HFF [10]): 0.04 µM | IC50 (HFF [3]): 0.1 µM | IC50 (KB [5]): 2 µM

Nc1n[nH]c(=O)c2c1ccn2[C@H]1C[C@H](O)[C@@H](CO)O1
IC50 (HFF [1]): > 100 µM | IC50 (L1210 [9]): > 100 µM | IC50 (KB [2]): > 100 µM | IC50 (HFF [3]): > 100 µM | IC50 (KB [5]): 128 µM

Nc1nnc(O)c2c1c(Br)cn2C1CCC(CO)O1 (stereo unspecified)
IC90 (HFF [10]): 10 µM | IC50 (HFF [1]): 32 µM | IC50 (KB [2]): 10 µM | IC50 (HFF [3]): 12 µM | IC50 (L1210 [4]): 38 µM | IC50 (KB [5]): 27 µM

Nc1nnc(O)c2c1c(I)cn2C1O[C@H](CO)[C@@H](O)[C@H]1O (stereo partly specified)
IC90 (HFF [10]): 0.02 µM | IC50 (HFF [3]): 0.4 µM | IC50 (L1210 [4]): 0.02 µM | IC50 (KB [5]): 4.5 µM

Nc1nnc(O)c2c1c(Cl)cn2C1O[C@H](CO)[C@@H](O)[C@H]1O (stereo partly specified)
IC90 (HFF [10]): 0.7 µM | IC50 (HFF [3]): 0.2 µM | IC50 (KB [5]): 6.8 µM

Nc1nc2c(ncn2COC(CO)CO)c(=O)[nH]1 [GANCICLOVIR]
IC90 (HFF [11]): 1.8 µM | IC50 (KB [6]): 3.5 µM | IC50 (HFF [3]): 7.7 µM
